An excerpt weighted towards active compounds, which were near 2.9% of everything screened.
SENP8 block-1: blocks human SENP8 cleavage of Nedd8 substrate | inhibition, % at 20 µM | recombinant SENP8, Nedd8 substrate fluorescence | 0.64% of 360,000 active; in the data active = inhibition mostly above about 40%, no sharp cut-off; inactive = mostly below about 27%
Target sequence (Q96LD8 whole entry, looked up): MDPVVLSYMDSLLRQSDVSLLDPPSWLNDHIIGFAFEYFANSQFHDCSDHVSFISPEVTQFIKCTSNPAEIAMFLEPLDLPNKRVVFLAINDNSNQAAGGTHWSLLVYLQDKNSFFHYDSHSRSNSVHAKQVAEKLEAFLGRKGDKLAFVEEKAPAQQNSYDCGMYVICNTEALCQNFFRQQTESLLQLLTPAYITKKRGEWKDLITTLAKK
SENP1 inh: blocks the human SENP1 SUMO protease catalytic domain. Q9P0U3. recombinant SENP1 catalytic domain, CyPet-SUMO1-YPet FRET cleavage. inhibition, % at 10 µM. 0.21% of 360,000 active;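 active = inhibition at least 30% at 10 µM, raw YFP signal under a set limit, fluorescence ratio 0.5 to 1.5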;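 note: 0% = enzyme with DMSO and 100% = no enzyme wells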
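system = hSENP1 catalytic domain, recombinant | reagent = SFCypet-SUMO1-SFYpet substrate at 25 nM | doses = one dose per compound, 10 µM, 0.5% DMSO | incubation = enzyme reaction for 50 min at room temperature, dark | measured by = FRET, CFP and YFP emission | controls = no-enzyme low, enzyme-DMSO high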
HSP90 refold inh: inhibitors of HSP90 luciferase refolding in rabbit reticulocyte lysate; luciferase refolding luminescence, 3 h; inhibition, % at 5.6 µM; 0.91% of 290,000 active;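 active = inhibition above the screen-wide mean plus 3 SD, computed separately per campaign, cut at about 16% in these data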;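 note: 0% = DMSO wells and 100% = 60 µM geldanamycin wells; inhibitors lower the luminescence because luciferase stays unfolded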
SENP8 block-2: blocks the human protease SENP8; 1.2% of 330,000 active; purified SENP8, Z-RLRGG-aminoluciferin cleavage, luminescence; inhibition, % at 10 µM; in the data active = inhibition above about 50%
SENP6 inh: blocks the human protease SENP6; Q9GZR1; 1.8% of 330,000 active; inhibition, % at 10 µM; Recombinant SENP6 catalytic domain, aminoluciferin luminescence;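 active = inhibition above about 50% at the single tested dose, limit read from the data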;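 note: plate controls were DMSO wells with enzyme for no effect and DMSO wells lacking enzyme for full effect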
SENP7 inh: inhibitors of human SENP7 protease. Q9BQF6. recombinant SENP7, Z-RLRGG-aminoluciferin luminescence, 40 min. inhibition, % at 5 µM. 1.5% of 330,000 active. AID 434973;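 active = inhibition above about 50% at the single test dose, limit read from the data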;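 note: plate controls were DMSO with enzyme for no effect and no enzyme buffer wells for full effect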
* marks the source's active call; other numbers are inactive results; nt = no result shown.

SMILES	SENP8 block-1	SENP1 inh	HSP90 refold inh	SENP8 block-2	SENP6 inh	SENP7 inh
Cc1cccc(-n2c(SCC(=O)NCC3CCCO3)nc3ccccc3c2=O)c1C (stereo not given)	9	2	nt	-8	-4	2
Cc1ccsc1/C=C/c1ccc2ccccc2n1	-22	-23	9	27	48	7
O=[N+]([O-])c1ccc(CSc2nc3ccccc3[nH]2)cc1	18	2	2	34	58*	61*
CS(=O)(=O)c1ccc(Cl)c(NC(=O)CN2C(=O)C3CCCCC3C2=O)c1 (stereo not given)	3	-1	nt	-5	-10	10
COc1ccc(N=Nc2ccc(N)nc2N)cc1	4	-15	4	73*	78*	78*
CCOC(=O)NS(=O)(=O)c1ccc(CCNC(=O)c2cc(C)on2)cc1	14	-1	-11	4	4	1
Brc1cc2c(cc1C1Nc3ccccc3C3C=CCC31)OCO2 (stereo not given)	40*	16	-3	-7	-16	-7
CN1/C(=C\C=C2/SC(=S)N(CC(=O)O)C2=O)C(C)(C)c2ccccc21	35	96	-1	12	8	-7
CC(C)c1ccc(S(=O)(=O)/N=C2\C=C(NS(=O)(=O)c3ccccc3)C(=O)c3ccccc32)cc1	62*	3	0	nt	nt	nt
CN1C(=S)N(c2cccnc2)C(=O)/C1=C\c1ccc(N(C)C)cc1	38	61*	-4	nt	nt	nt
Fc1cccc(-c2ncc(-c3ccccc3)o2)c1	-471	3	nt	nt	nt	nt
CCSc1nnc(NC(=O)c2ccccc2)s1	-16	0	0	29	53*	40
CC(C)(C)c1ccc(C(=O)c2c[nH]c(C(=O)NCCc3ccccn3)c2)cc1	9	3	16*	-9	-4	-6
Cc1ccc(N=Nc2c(C)[nH]n(C(N)=S)c2=O)cc1	18	2	-4	74*	79*	63*
COc1ccc(-c2nc(-c3ccncc3)no2)cc1	13	0	21*	nt	nt	nt
O=C(Nc1ccc(Br)cn1)c1ccc(Cl)s1	8	2	2	42	61*	54*
COc1ccc(C[C@H]2CN3C(=NC[C@@H]3Cc3ccccc3)N2CCNC(=O)c2ccc(C)c(Br)c2)cc1	22	-2	17*	-11	-9	-4
CN(C)S(=O)(=O)c1cccc(-c2cn3cc(Cl)ccc3n2)c1	-134	4	2	-15	-6	-8
N#Cc1ccsc1NC(=O)COC(=O)C1=NNC(=O)CC1	-58	-45	nt	0	2	-2
CCSc1nnc(NC(=O)c2ccccn2)s1	8	0	13	18	60*	60*
CC(=O)Nc1ccc(NC(=O)CSc2nnc(-c3ccc4c(c3)OCO4)o2)cc1	-1	1	nt	-14	4	-4
CC1=NN(c2ccc(C(=O)O)cc2)C(=O)/C1=C/c1ccc(-c2ccccc2F)o1	26	1	1	4	5	18
Oc1ccc(/C=N/Nc2nccnc2Cl)c(O)c1	-122	-1	2	96*	96*	101*
O=C(NCCc1ccc(Cl)cc1)c1ccc2c(c1)OCO2	-5	3	1	-10	-10	10
COc1ccc(C(=O)Nc2ccnn2C2CCN(Cc3ccccn3)CC2)cc1	-3	-21	-5	2	16	1
CC(=O)OCCn1c2nc(=O)[nH]c(=O)c-2nc2cc(C)c(C)cc21	16	-27	20*	17	28	22
Nc1n[nH]c(N)c1N=Nc1ccc(F)cc1	41*	-1	2	-5	15	6
CCN(CC)c1cc(Cl)c2nonc2c1N	37	15	1	17	44	10
Oc1c(N=Nc2nn[nH]n2)ccc2ccccc12	55*	13	nt	nt	nt	nt

Screening results deposited in PubChem by several laboratories.
